Data: the RNAGym collection of RNA variant scans (doi:10.1038/s41586-018-0170-7)

B1: tRNA (parent)
chain: GUUCCGUUGGCGUAAUGGUAACGCGUCUCCCUCCUAAGGAGAAGACUGCGGGUUCGAGUCCCGUACGGAACG

Variants of: B1
Assay: yeast fitness, log relative to wild type (ln ratio); higher = fitter; tRNA-Arg(CCU), competitive growth, 37 C, 1 M NaCl
Outline: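 A combinatorial tRNA-Arg(CCU) variant library was carried on a HIS3 centromeric plasmid in BY4742 lacking the chromosomal gene, from two independent transformations. Pools grew 4 generations in SC-HIS at 30 °C, then ~6.5 generations (~26.5 h) in SC-HIS 1M NaCl at 37 °C, with three outputs per input. Variants were counted by 125 bp paired-end Illumina sequencing. Fitness is ln of each genotype's generations (OD-scaled log2 output/input frequency, inverse-variance weighted across replicates) over the wild-type's.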

Variant | yeast fitness (ln)
A43C A70U C71U | -0.0836
U2G A43C C46U C66A A70G | -0.119
G1A U2C G6U C27U C46U A70G C71U | -0.203
U2G G6U C27U C46U C66A A70U C71U | -0.143
G1A G6A C46U | -0.0333
U2C G6U C27U C66A C71U | -0.15
U2C G6A C27U A43C C66U A69G A70U | -0.33
G6U C27U A43C A70G | -0.282
G1A U2C C27U C46U A69G A70U | -0.0465
G1A U2C A43C C46U C66U A70G C71U | -0.0729
G1A C27U C46U C66U A69G A70U | -0.286
U2C G6U C27U A43C C46U C66A C71U | -0.17
U2G G6A C27U A43C C66U A69G A70G | -0.3
G1A U2G G6A C27U C46U C66A A70G C71U | -0.282
U2C C27U A43C C46U C66U A69G A70G C71U | -0.216
G1A U2C A43C C46U | -0.00932
C27U A43C A69G A70G C71U | -0.142
G1A U2C G6A C27U C46U A70U | -0.0702
G1A U2G G6A A43C C46U A69G A70U | -0.0779
G1A U2C G6A C46U C71U | -0.108
U2C G6U C27U A43C C46U C66U A70G | -0.304

Variant | yeast fitness (ln)
G6U C27U C46U C66U A70G C71U | -0.245
U2G G6A C71U | -0.0566
G1A G6U A70G | -0.192
G1A U2G C46U C66U A70U C71U | -0.185
G6A C27U C46U C71U | -0.176
U2C G6U | -0.00207
G1A U2C A43C C66A A69G A70G C71U | -0.238
U2G C27U A43C C66U A69G A70U C71U | -0.42
G1A U2G C27U A43C C46U C71U | -0.0914
G1A U2G G6A C27U A43C C46U C66U A69G A70U | -0.436
G1A U2G G6A A43C C46U C66U A70U C71U | -0.086
C27U A43C A69G | -0.0699
U2C C27U C46U C66A A69G A70G C71U | -0.106
U2C G6U C27U A43C C46U A69G A70G C71U | -0.188
U2G C27U C66A A70G | -0.128
U2C G6U A43C C66U A70G | -0.279
U2G A43C C46U C66U A70U C71U | -0.214
G1A U2G G6U C27U C46U C66A A69G A70G C71U | -0.417
G6U C27U A43C | -0.197
G1A G6U C46U C66U A70G | -0.195
G1A G6U C46U C66U A70U | -0.153

Variant | yeast fitness (ln)
U2G G6A A43C A70U C71U | -0.169
U2C C27U A43C C46U C66A A69G A70G | -0.0542
U2C G6U A43C C46U C66U A69G A70G | -0.262
G1A U2C G6A A43C C66U A70G | -0.12
U2C C66A | 0.0749
U2C G6U C27U C46U A70U C71U | -0.171
U2C A43C C46U A69G C71U | -0.0944
U2C A43C C46U A69G A70G | -0.0147
U2C G6U C27U C66U A69G A70G C71U | -0.288
U2G C27U A43C C66A A70G C71U | -0.257
U2C G6A C27U A43C C46U C66A A70U | -0.0497
A43C C46U C66U | -0.0822
G1A A43C C66U | -0.172
G6A C27U A43C A70U C71U | -0.322
U2C G6A A69G A70U C71U | -0.174
U2C G6U A43C C46U C66A A70G C71U | 0.00139
G1A U2G A43C C46U C66U C71U | -0.223
G6U C27U C66U A69G A70G C71U | -0.355
G1A U2G G6A A70G C71U | -0.172
U2G G6U C27U A43C C46U C66U A69G | -0.317
G1A U2C G6U C27U A70U C71U | -0.287

Variant | yeast fitness (ln)
G6U A43C C46U C66A A69G A70G | -0.147
U2G G6A C46U C66A A70G C71U | -0.148
U2C G6A C27U A43C C46U A69G A70G | -0.0933
G1A U2C G6A C27U C46U C66U A70G | -0.0633
U2C C66U A70U | -0.0706
G6A A43C C66U A70U C71U | -0.384
U2C G6A C27U C66U A69G A70U | -0.138
G1A U2G G6U C46U C66A A70G C71U | -0.511
G1A G6A C27U A43C C66A A70G C71U | -0.267
G1A U2G G6A A43C C66A A70U | -0.216
G6U C27U C66U A70U | -0.261
U2C G6U A43C C46U C66A | -0.0972
G1A U2G G6A A69G A70G C71U | -0.298
G1A U2G G6U C27U C46U | -0.217
U2C G6U C46U A69G C71U | -0.0672
G1A U2C C27U C46U A69G A70G C71U | -0.0376
U2C G6U C27U C46U C66U A69G A70G C71U | -0.493
G6A C46U C71U | -0.359
C66A A70G C71U | -0.0666
G1A A70G | -0.204
